Key:
[1] = test system: Hepatitis C virus; test: Antiviral activity against Hepatitis C virus subtype 1b; type: functional, organism-based, Hepacivirus hominis; conditions: genotype 1b
[2] = test system: Coxsackievirus B3; test: Antiviral activity against Human coxsackievirus B3; type: functional, organism-based; conditions: Enterovirus B
[3] = test system: Human rhinovirus sp.; test: Antiviral activity against Human rhinovirus; type: functional, organism-based
[4] = species on record: Homo sapiens; test: Inhibition of PI4K3 beta (unknown origin) assessed as residual activity at 10 uM by ADP-Glo assay relative to control
Procedure, shortened: (§1)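 PI4K IIIα and PI4K IIIβ activity read by ADP-Glo assay. Each compound was tested at a single concentration of 10 μM, and residual enzyme activity was expressed relative to control.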

[5] = Cytotoxicity against human HeLa cells; type: cell-based
[6] = species on record: Homo sapiens; test: Inhibition of PI4K3 alpha (unknown origin) at 10 uM by ADP-Glo assay relative to control; procedure, shortened: as §1
[7] = Inhibition of PI4K3 beta (unknown origin) by ADP-Glo assay; design: species or system Homo sapiens

SMILES | EC50 [1] | EC50 [2] | EC50 [3] | Activity [4] | inhibition [6] | IC50 [7] | CC50 [5]
COc1ccc(-n2c(I)nc3c(NCCN4CCOCC4)nc(C)nc32)cc1OC | 20 µM | 40 µM | > 50 µM | 38% | < 50% | – | > 50 µM
COc1ccc(-n2c(C)nc3c(NCCN4CCOCC4)nc(-c4ccc(O)cc4)nc32)cc1OC | 1.3 µM | 1.8 µM | 3 µM | 18% | < 50% | 2.37 µM | > 50 µM
COc1ccc(-n2c(C)nc3c(NCCN4CCOCC4)nc(-c4ccc(F)cc4)nc32)cc1OC | 4.4 µM | 27 µM | 3.4 µM | 66% | < 50% | – | > 50 µM
COc1ccc(-n2nnc3c(NCCN4CCOCC4)ncnc32)cc1OC | 32 µM | > 50 µM | – | 41% | < 50% | – | > 50 µM
COc1ccc(-n2c(C)nc3c(NCCN4CCOCC4)nc(-c4cccc(NC(C)=O)c4)nc32)cc1OC | 5.9 µM | 1.6 µM | 9.3 µM | 14% | < 50% | 2.14 µM | > 50 µM
COc1ccc(-n2c(CO)nc3c(NCCN4CCOCC4)nc(C)nc32)cc1OC | > 44 µM | > 50 µM | – | 62% | < 50% | – | > 50 µM
COc1ccc(-n2c(C)nc3c(NCCN4CCOCC4)nc(-c4ccsc4)nc32)cc1OC | 23 µM | – | > 50 µM | 46% | < 50% | – | > 50 µM
COc1ccc(-n2c(-c3ccc(F)cc3)nc3c(NCCN4CCOCC4)nc(C)nc32)cc1OC | > 44 µM | > 50 µM | > 50 µM | 78% | < 50% | – | > 50 µM
COc1ccc(-n2c(C)nc3c(NCCN4CCOCC4)nc(-c4cccc(Cl)c4)nc32)cc1OC | 5 µM | > 50 µM | 9 µM | 67% | < 50% | – | > 50 µM
COc1ccc(-n2c(C)nc3c(NCCN4CCOCC4)nc(N)nc32)cc1OC | 40 µM | 19 µM | 49 µM | 25% | < 50% | 1.44 µM | > 50 µM
COc1ccc(-n2c(C(C)C)nc3c(NCCN4CCOCC4)nc(C)nc32)cc1OC | > 44 µM | > 50 µM | – | 65% | < 50% | – | > 50 µM
COc1ccc(-n2c(C#Cc3ccccc3)nc3c(NCCN4CCOCC4)nc(C)nc32)cc1OC | 30 µM | > 50 µM | > 50 µM | 96% | < 50% | – | > 50 µM
COc1ccc(-n2c(C)nc3c(NCCN4CCOCC4)nc(C#Cc4ccccc4)nc32)cc1OC | 6 µM | 5 µM | 8 µM | 58% | < 50% | – | 48 µM
COc1ccc(-n2c(-c3ccc(CO)cc3)nc3c(NCCN4CCOCC4)nc(C)nc32)cc1OC | > 44 µM | > 50 µM | > 50 µM | 103% | < 50% | – | > 50 µM
COc1ccc(-n2c(C)nc3c(NCCN4CCOCC4)ncnc32)cc1OC | 19 µM | 5 µM | 28 µM | 13% | < 50% | 1.61 µM | > 50 µM
COc1ccc(-n2ccc3c(NCCN4CCOCC4)ncnc32)cc1OC | 22 µM | > 50 µM | – | 74% | < 50% | – | > 50 µM
COc1ccc(-n2c(-c3ccsc3)nc3c(NCCN4CCOCC4)nc(C)nc32)cc1OC | > 44 µM | > 50 µM | > 50 µM | 94% | < 50% | – | > 50 µM
COc1ccc(-n2cnc3c(NCCN4CCOCC4)nc(C)nc32)cc1OC | 11.5 µM | 34 µM | – | 26% | < 50% | – | > 50 µM
COc1ccc(Cn2c(C)nc3c(NCCN4CCOCC4)nc(C)nc32)cc1OC | 43 µM | > 50 µM | > 50 µM | 126% | < 50% | – | > 50 µM
COc1nc(NCCN2CCOCC2)c2nc(C)n(-c3ccc(OC)c(OC)c3)c2n1 | 6 µM | > 50 µM | 16 µM | 15% | < 50% | 2.99 µM | > 50 µM
COc1ccc(-n2c(C3CCCCC3)nc3c(NCCN4CCOCC4)nc(C)nc32)cc1OC | > 44 µM | > 50 µM | > 50 µM | 79% | < 50% | – | > 50 µM
COc1ccc(-n2c(OC)nc3c(NCCN4CCOCC4)nc(C)nc32)cc1OC | > 44 µM | > 50 µM | > 50 µM | 86% | < 50% | – | > 50 µM
COc1ccc(-n2nnc3c(NCCN4CCOCC4)nc(C)nc32)cc1OC | 33 µM | 26 µM | – | 31% | < 50% | – | > 50 µM
COc1ccc(-n2c(-c3ccc(O)cc3)nc3c(NCCN4CCOCC4)nc(C)nc32)cc1OC | > 44 µM | > 50 µM | > 50 µM | 125% | < 50% | – | > 50 µM

The next lines start with results.

EC50 [1] | EC50 [2] | EC50 [3] | Activity [4] | inhibition [6] | IC50 [7] | SMILES | CC50 [5]
> 44 µM | – | 9.6 µM | 112% | < 50% | – | COc1ccc(-n2c(-c3ccc(OCc4ccccc4)cc3)nc3c(NCCN4CCOCC4)nc(C)nc32)cc1OC | 26 µM
13 µM | > 50 µM | 26 µM | 18% | < 50% | 1.91 µM | C#Cc1nc(NCCN2CCOCC2)c2nc(C)n(-c3ccc(OC)c(OC)c3)c2n1 | > 50 µM
15 µM | 14 µM | 3.3 µM | 36% | < 50% | – | COc1ccc(-n2c(C)nc3c(NCCN4CCOCC4)nc(-c4cccnc4)nc32)cc1OC | > 50 µM
3.8 µM | 1.1 µM | 3.3 µM | 16% | < 50% | 1.09 µM | COc1ccc(-n2c(C)nc3c(NCCN4CCOCC4)nc(-c4cccc(C(=O)N(C)C)c4)nc32)cc1OC | > 50 µM
10 µM | 9 µM | 16 µM | 33% | < 50% | – | COc1ccc(-n2c(C)nc3c(NCCN4CCOCC4)nc(I)nc32)cc1OC | > 50 µM
> 44 µM | > 50 µM | > 50 µM | 75% | < 50% | – | COc1ccc(-n2c(C3CC=CCC3)nc3c(NCCN4CCOCC4)nc(C)nc32)cc1OC (centres undefined) | > 50 µM
> 44 µM | 8 µM | 40 µM | 14% | < 50% | 0.91 µM | COc1ccc(-n2c(C)nc3c(NCCN4CCOCC4)nc(C)nc32)cc1OC | > 50 µM
> 44 µM | > 50 µM | > 50 µM | 97% | < 50% | – | COc1ccc(-n2c(-c3ccc(C#N)cc3)nc3c(NCCN4CCOCC4)nc(C)nc32)cc1OC | > 50 µM
> 44 µM | > 50 µM | > 50 µM | 99% | < 50% | – | COc1ccc(-n2c(C(F)(F)F)nc3c(NCCN4CCOCC4)nc(C)nc32)cc1OC | > 50 µM
3.9 µM | 9.9 µM | 3 µM | 97% | < 50% | – | COc1ccc(-n2c(C)nc3c(NCCN4CCOCC4)nc(-c4ccc(C#N)cc4)nc32)cc1OC | > 50 µM
14 µM | > 50 µM | 31 µM | 24% | < 50% | 2.07 µM | COc1ccc(-n2c(C)nc3c(NCCN4CCOCC4)nc(C#N)nc32)cc1OC | > 50 µM
6.7 µM | 11 µM | 25 µM | 17% | < 50% | 5.2 µM | COc1ccc(-n2c(Br)nc3c(NCCN4CCOCC4)nc(C)nc32)cc1OC | > 50 µM
> 44 µM | > 50 µM | > 50 µM | 138% | < 50% | – | COc1ccc(-n2c(-c3ccc(C=O)cc3)nc3c(NCCN4CCOCC4)nc(C)nc32)cc1OC | > 50 µM

From ChEMBL document CHEMBL3804807, “Purine analogs as phosphatidylinositol 4-kinase IIIβ inhibitors” (Bioorg Med Chem Lett, 2016)
